Laboratory results: ChEMBL document CHEMBL2311380, “The first total synthesis and biological evaluation of marine natural products ma'edamines A and B” (Bioorg Med Chem Lett, 2013)
Activity calls are given as the source filed them. No cut-off for these calls is given here.

How the values were obtained:
A549 [1] = test: Cytotoxicity against human lung adenocarcinoma cell line A549 assessed as inhibition of cell viability measured after 24 hrs by MTT assay; format: functional, cell-based; conditions: A549, 24 h
Method in brief: (§1)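 Exponentially growing cells exposed to compound, then allowed to proliferate for two to three population doubling times; surviving cells quantified by MTT reduction by mitochondrial dehydrogenase to formazan, dissolved in DMSO and read at 570 nm.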

THP-1 = test: Cytotoxicity against human acute monocytic leukemia cell line THP1 assessed as inhibition of cell viability measured after 24 hrs by MTT assay; format: functional, cell-based; conditions: THP-1, 24 h; method in brief: as §1
A549 [2] = test: Cytotoxicity against human […] assessed as cell death measured at 1 ug/mL after 24 hrs by MTT assay; format: functional
Method in brief: (§2)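 Cells in exponential growth exposed to compound, then left to proliferate for two to three population doubling times so viable, proliferating cells are told apart from non-proliferating ones. Surviving cells estimated by MTT reduction to formazan by mitochondrial dehydrogenase; formazan dissolved in DMSO and read at 570 nm.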

A549 [3] = test: Cytotoxicity against human […] assessed as cell death measured at 10 ug/mL after 24 hrs by MTT assay; format: functional; method in brief: as §2
A549 [4] = test: Cytotoxicity against human […] assessed as cell death measured at 2 ug/mL after 24 hrs by MTT assay; format: functional; method in brief: as §2
A549 [5] = test: Cytotoxicity against human […] assessed as cell death measured at 7 ug/mL after 24 hrs by MTT assay; format: functional; method in brief: as §2
MCF7 [6] = test: Cytotoxicity against human breast cancer cell line MCF7 assessed as inhibition of cell viability […] by MTT assay; format: functional, cell-based
COLO 205 [7] = test: Cytotoxicity against human colon cancer line COLO205 assessed as cell death measured at 1 ug/mL after 24 hrs by MTT assay; format: functional; method in brief: as §2
A549 [8] = test: Cytotoxicity against human […] assessed as cell death measured at 5 ug/mL after 24 hrs by MTT assay; format: functional; method in brief: as §2
COLO 205 [9] = test: Cytotoxicity against human colon cancer line COLO205 assessed as cell death measured at 2 ug/mL after 24 hrs by MTT assay; format: functional; method in brief: as §2
COLO 205 [10] = test: Cytotoxicity against human colon cancer line COLO205 assessed as cell death measured at 10 ug/mL after 24 hrs by MTT assay; format: functional; method in brief: as §2
MCF7 [11] = test: Cytotoxicity against human colon cancer line MCF7 assessed as cell death measured at 2 ug/mL after 24 hrs by MTT assay; format: functional; method in brief: as §2
MCF7 [12] = test: Cytotoxicity against human colon cancer line MCF7 assessed as cell death measured at 7 ug/mL after 24 hrs by MTT assay; format: functional; method in brief: as §2
MCF7 [13] = test: Cytotoxicity against human colon cancer line MCF7 assessed as cell death measured at 5 ug/mL after 24 hrs by MTT assay; format: functional; method in brief: as §2
MCF7 [14] = test: Cytotoxicity against human colon cancer line MCF7 assessed as cell death measured at 10 ug/mL after 24 hrs by MTT assay; format: functional; method in brief: as §2
COLO 205 [15] = test: Cytotoxicity against human colon cancer line COLO205 assessed as inhibition of cell viability measured after 24 hrs by MTT assay; format: functional, cell-based; conditions: COLO 205, 24 h; method in brief: as §1
COLO 205 [16] = test: Cytotoxicity against human colon cancer line COLO205 assessed as cell death measured at 7 ug/mL after 24 hrs by MTT assay; format: functional; method in brief: as §2
COLO 205 [17] = test: Cytotoxicity against human colon cancer line COLO205 assessed as cell death measured at 5 ug/mL after 24 hrs by MTT assay; format: functional; method in brief: as §2
MCF7 [18] = test: Cytotoxicity against human colon cancer line MCF7 assessed as cell death measured at 1 ug/mL after 24 hrs by MTT assay; format: functional; method in brief: as §2
MCF7 [19] = test: Induction of apoptosis in human MCF7 cells assessed as double-strand DNA break at IC50 concentration measured after 24 hrs by comet assay relative to control; format: functional, cell-based
Method in brief: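 Treated cells embedded in low melting agarose on a microscope slide, lysed at alkaline pH, electrophoresed at high pH, then examined for comet tails as a sign of double-strand DNA breaks, with untreated cells as control.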

B16-F10 = test: Cytotoxicity against mouse melanoma cell line B16F10 assessed as inhibition of cell viability measured after 24 hrs by MTT assay; format: functional, cell-based; conditions: B16-F10, 24 h; method in brief: as §1
MCF7 [20] = test: Cytotoxicity against human breast cancer cell line MCF7 assessed as cell survival measured after 24 hrs by MTT assay relative to control; format: functional; method in brief: as §2
MCF7 [21] = test: Induction of apoptosis in human MCF7 cells assessed as DNA laddering at IC50 concentration measured after 24 hrs by DNA laddering assay relative to control; format: functional, cell-based
Method in brief: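 DNA from treated and untreated cells run on a gel and examined for fragmentation (laddering).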

HepG2 = test: Cytotoxicity against human liver hepatocellular carcinoma cell line HepG2 assessed as inhibition of cell viability measured after 24 hrs by MTT assay; format: functional, cell-based; conditions: HepG2, 24 h; method in brief: as §1

COc1ccc(Cc2nc(-c3cc(Br)c(O)c(Br)c3)cnc2Cl)cc1Br
IC50 (A549 [1]): 41.2 µM | IC50 (THP-1): 108 µM

COc1ccc(Cc2nc(-c3cc(Br)c(OCCCN(C)C)c(Br)c3)cnc2Cl)cc1Br
IC50 (A549 [1]): 14.4 µM | IC50 (THP-1): 87.3 µM

COc1ccc(Cc2nc(-c3cc(Br)c(O)c(Br)c3)c[nH]c2=O)cc1Br
IC50 (A549 [1]): 52 µM | IC50 (THP-1): 125 µM

CNCCCOc1c(Br)cc(-c2cnc(Cl)c(Cc3ccc(OC)c(Br)c3)n2)cc1Br
IC50 (A549 [1]): 25.3 µM | IC50 (THP-1): 133 µM

COc1cc([C@@H]2c3cc4c(cc3[C@@H](O[C@@H]3O[C@@H]5CO[C@@H](C)O[C@H]5[C@H](O)[C@H]3O)[C@H]3COC(=O)[C@H]23)OCO4)cc(OC)c1O [ETOPOSIDE]
Activity (A549 [2]): 47.9% | Activity (A549 [3]): 100% | Activity (A549 [4]): 93.4% | Activity (A549 [5]): 100% | IC50 (MCF7 [6]): 16.3 µM | Activity (COLO 205 [7]): 17.8% | Activity (A549 [8]): 100% | Activity (COLO 205 [9]): 39.2% | Activity (COLO 205 [10]): 100% | Activity (MCF7 [11]): 8.9% | Activity (MCF7 [12]): 33.7% | Activity (MCF7 [13]): 23.9% | Activity (MCF7 [14]): 51% | IC50 (COLO 205 [15]): 5.3 µM | Activity (COLO 205 [16]): 100% | Activity (COLO 205 [17]): 78.7% | Activity (MCF7 [18]): 4.3%

COc1ccc(Cc2nc(-c3cc(Br)c(OCCCN(C)C)c(Br)c3)c[nH]c2=O)cc1Br [Ma'edamine A]
Activity (MCF7 [19]): Active | IC50 (B16-F10): 16.7 µM | IC50 (A549 [1]): 12.2 µM | Survival (MCF7 [20]): 47.7% | IC50 (MCF7 [6]): 6.9 µM | IC50 (THP-1): 46.2 µM | Activity (MCF7 [21]): Active | IC50 (HepG2): 29.6 µM | IC50 (COLO 205 [15]): 7.9 µM

CNCCCOc1c(Br)cc(-c2c[nH]c(=O)c(Cc3ccc(OC)c(Br)c3)n2)cc1Br [Ma'edamine B]
Activity (MCF7 [19]): Active | IC50 (B16-F10): 53.3 µM | IC50 (A549 [1]): 15.4 µM | Survival (MCF7 [20]): 49.256% | IC50 (MCF7 [6]): 10.9 µM | IC50 (THP-1): 90.7 µM | Activity (MCF7 [21]): Active | IC50 (HepG2): 42.8 µM | IC50 (COLO 205 [15]): 10.3 µM
